Screening results from PubChem BioAssay.
Hits are enriched below; roughly 1.5% of the tested compounds scored in any of these assays.
CaV13 FRET inh = Primary screen for inhibitors of IQ motif and Ca2+-dependent inactivation inhibitor domain binding in CACNA1D, Förster resonance energy transfer in living cells, …; HEK cells, CFP/YFP FRET ICDI-IQ, plate reader, 10 min; percent FRET-ratio fall versus neutral wells; inhibition, % at 12.3 µM; hit rate 0.098% among 340,000; AID 743397;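 active = mean replicate inhibition of at least 30% and at least 1% of replicates passing that level; inconclusive = only one of the two criteria is met; inactive = neither criterion is met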
Runt-SMMHC FRET = Runt domain-CBFb-SMMHC interaction inhibition; hit rate 0.74% among 220,000; Cerulean-Runt/Venus-CBFb-SMMHC FRET ratio 530/480, 1 h; inhibition, % at 20 µM; Q01196+Q13951; AID 1434;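 active = mean inhibition across duplicate retests at 20 µM reaching about 50%, limit read from the data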;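 note: inhibitors lower the FRET ratio by blocking Runt binding to CBFb-SMMHC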
Target sequence (Q01196 whole entry, looked up, the tested form may be a part): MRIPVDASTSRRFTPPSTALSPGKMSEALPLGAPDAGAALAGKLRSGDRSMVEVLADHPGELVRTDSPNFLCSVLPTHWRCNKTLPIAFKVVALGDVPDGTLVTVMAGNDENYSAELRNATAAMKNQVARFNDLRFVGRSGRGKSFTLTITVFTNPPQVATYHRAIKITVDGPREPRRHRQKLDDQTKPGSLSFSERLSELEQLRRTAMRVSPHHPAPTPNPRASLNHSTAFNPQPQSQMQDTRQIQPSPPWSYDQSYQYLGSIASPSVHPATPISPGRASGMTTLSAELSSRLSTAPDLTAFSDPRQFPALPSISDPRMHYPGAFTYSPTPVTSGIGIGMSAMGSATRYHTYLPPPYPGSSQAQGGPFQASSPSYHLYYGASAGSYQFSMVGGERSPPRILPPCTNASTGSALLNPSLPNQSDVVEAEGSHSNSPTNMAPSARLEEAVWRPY
Target sequence (Q13951 whole entry, looked up, the tested form may be a part): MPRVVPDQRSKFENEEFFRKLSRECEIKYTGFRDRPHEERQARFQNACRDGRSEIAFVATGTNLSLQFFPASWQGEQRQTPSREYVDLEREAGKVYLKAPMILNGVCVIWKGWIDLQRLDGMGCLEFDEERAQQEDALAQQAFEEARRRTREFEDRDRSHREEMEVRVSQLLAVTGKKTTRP
RanGTP-Imp inh = inhibitors of RanGTP-importin-beta interaction, primary screen, biochemical, FRET, CFP-Ran, YFP-importin-beta, homogeneous | inhibition, % (test concentration not listed) | hit rate 1.1% among 300,000 | cell-free CFP-Ran/YFP-importin-beta FRET ratio | AID 2216;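 active = more than half of the replicate wells show a fall in the fluorescence ratio signal beyond about 16%, limit read from the data, passing the limit was not always enough; inconclusive = exactly half of the replicate wells pass the set limit; inactive = fewer than half of replicates pass the limit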
Runt-CBFb FRET = Runt domain-CBFb interaction inhibition. Cerulean-Runt/Venus-CBFb FRET ratio 530/480, 1 h. hit rate 0.46% among 220,000. AID 1496. inhibition, % at 20 µM. Q01196+Q13951;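 active = inhibition over about 50% at 20 µM in the single-dose screen, limit read from the data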
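Assay system: Cerulean-Runt domain fusion protein, energy donor; Signal: fluorescence energy transfer, 422 nm excitation, 530/480 nm emission; Timing: 1 h compound exposure, room temperature; Control set: unlabeled CBFb; Medium: Tris buffer pH 7.5 with salts and BSA; Compound: single test concentration of 20 µM, 1% DMSO final; Probe or stimulus: Venus-CBFb 100 nM.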
Hck-Nef inh = human Hck-Nef kinase inhibition; P08631; Recombinant Hck-YEEI plus Nef, Z-Lyte FRET kinase assay; inhibition, % at 20 µM; hit rate 0.68% among 220,000; AID 463187;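 active = Hck-Nef kinase inhibition above about 50%, limit read from the data; inactive = inhibition below that limit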
Numbers stand for hits; – = inactive; ? = inconclusive; · = no result shown.

SMILES | CaV13 FRET inh | Runt-SMMHC FRET | RanGTP-Imp inh | Runt-CBFb FRET | Hck-Nef inh
Cc1cccc(N/C=C(\[N+](=O)[O-])S(=O)(=O)c2ccccc2)c1 | – | – | – | – | –
Nc1nc(-c2ccccc2)[nH]c(=O)c1N=O | – | – | – | – | –
CCOC(=O)CC(=O)CSc1nc2c(c(C)c1C#N)CCC2 | – | – | 24 | – | –
Cc1ccc(SC[C@H](c2ccccc2)N2CCN(C)CCC2=O)cc1 | – | – | – | – | –
O=c1[nH]c2ccccc2nc1/C=C/c1ccc(O)cc1 | – | – | ? | – | –
COC(=O)C1=C(C)N=C2SC(C#N)=C(N)N2C1c1ccc(OC)cc1 (stereo unspecified) | – | – | 21 | – | –
N#C/C(=C(/O)CCCl)c1ccccn1 | – | 92 | 21 | – | –
COc1ccc(-c2cc(C(F)(F)F)c(C#N)c(=O)[nH]2)cc1 | – | 105 | 49 | – | –
CCOc1ccccc1NC(=O)Cn1nc(-c2ccco2)ccc1=O | – | · | – | · | ·
O=C(Nc1cccc(-c2nc3cccnc3s2)c1)c1cccnc1Cl | – | – | – | – | –
CCN1CCc2c(sc(NC(=O)Nc3ccc(Cl)c(Cl)c3)c2C(N)=O)C1 | 59 | 77 | · | – | –
Nc1[nH]c(=O)nc(Nc2ccccc2)c1N=O | – | · | 38 | · | ·
CC(C)[N+]1(C)[C@@H]2CC[C@@H]1CC(OC(=O)C(CO)c1ccccc1)C2 (stereo partly specified) | – | · | · | · | ·
NC(=O)c1c(NC(=O)c2c(F)cccc2F)sc2c1CCN(Cc1ccccc1)C2 | – | · | 163 | · | ·
O=C(CN1C(=O)NC2(CCCCC2)C1=O)Nc1cccc2ncccc12 | – | · | · | · | ·
Cc1cccn2c(=O)c3cc(C(=O)NCC4CCCO4)c(=N)n(CCc4ccccc4)c3nc12 (stereo unspecified) | – | · | 176.1 | · | ·
O=C1c2ccccc2C(=O)N1CCc1nc2ccccc2c(=O)n1CCCn1ccnc1 | – | – | 25 | – | –
COc1cc(SC)ccc1C(=O)NNC(=O)c1cc(C)oc1C | – | · | – | · | ·
O=C(NNC(=O)c1cccnc1)NC1CCCCC1 | – | – | – | – | –
CN(C)Cc1cc(O)c(CN(C)C)cc1O | – | 69 | – | – | –
CN1C[C@@H]2C(c3ccccc3)C3(c4ccc(C#N)cc4)CC2(C3)[C@H]1c1ccccc1 (stereo partly specified) | – | – | – | – | –
N#C/C(=C\c1c(Cl)cccc1Cl)c1nc2ccccc2o1 | – | – | – | – | –
O=c1[nH]c(Nc2ccccc2)cc2ccccc12 | – | – | 43 | – | –
O=C(CCC(=O)N/N=C/c1cc(Cl)cc(Cl)c1O)NCc1ccccc1 | – | 92 | 43 | – | –
CNC(=O)c1c(NC(=O)c2ccc(S(=O)(=O)N3CCCCC3C)cc2)sc2c1CCN(C)C2 (stereo unspecified) | · | · | 50 | · | ·
SMILES | CaV13 FRET inh | Runt-SMMHC FRET | RanGTP-Imp inh | Runt-CBFb FRET | Hck-Nef inh
O=C(CSCc1ccccc1Br)NC1CC1 | – | – | – | – | –
O=C1c2ccccc2C(=O)N1CCCc1nc2ccccc2c(=O)n1Cc1ccco1 | – | – | – | 130 | –
COc1cc2c(cc1OC)[C@@H](NC(=O)c1ccc(C(F)(F)F)cc1)[C@H](OCc1ccccc1)C2 | – | · | · | · | ·
CC(NC(=O)OCc1ccccc1)C(=O)Oc1cc2oc(=O)cc(-c3ccccc3)c2cc1Cl (stereo unspecified) | – | 60 | – | – | –
CCCCSc1nc2c(cnn2-c2ccc(C)c(C)c2)c(=O)[nH]1 | – | – | – | – | –
CN(C)S(=O)(=O)c1ccc(S(=O)(=O)Nc2ccc3c(c2)oc2ccccc23)cc1 | – | – | – | – | –
Cc1cc(=O)[nH]c(/N=C(/NC(=O)c2ccccc2)Nc2ccc3c(c2)OCCO3)n1 | · | · | · | · | –
CCCn1c(C)cc(C(=O)COC(=O)c2nccnc2N)c1C | – | – | 25.5 | – | –
CCc1cc2c(-c3ccccc3)cc(=O)oc2cc1OC(C)C(=O)O (stereo unspecified) | – | · | – | · | ·
FC(F)(F)c1nc2nc(Cl)c(Cl)nc2[nH]1 | – | · | · | · | ·
O=C(O)Cn1c2c(c3ccccc31)CCCC2 | · | – | 29 | – | –
CCC1=NN(C(=O)Cc2ccc([N+](=O)[O-])cc2)C(O)(c2ccncc2)C1 (stereo unspecified) | – | – | 18 | – | –
CCN1CCc2c(sc(NC(=O)COc3ccccc3)c2C(=O)OC)C1 | – | · | 87 | · | ·
COC(=O)C1=C(C)N=C2SC(C#N)=C(N)N2C1c1cccc(OC)c1 (stereo unspecified) | – | – | ? | – | –
Cc1c(Nc2c3c(c(C#N)c4nc5ccccc5n24)CCC3)c(=O)n(-c2ccccc2)n1C | · | – | · | – | –
CC(C)c1ccc(N2C=Nc3ccc(C(C)C)cc3C2)cc1 | – | – | – | – | –
c1ccc(NN=C(c2ccccc2)c2cccs2)cc1 | – | · | · | · | ·
O=C1N/C(=C\c2ccc(O)cc2)C(O)=C1C=NCc1ccccc1 | – | – | – | – | 69
CN1CCc2c(sc3c2c(=O)n(-c2cccc(Cl)c2)c2nncn32)C1 | · | · | – | · | –
Cc1c(Cc2ccccc2)c(NCCCO)n2c(nc3ccccc32)c1C#N | – | 78 | ? | 57 | –
COC(=O)C1=CN(Cc2ccc(OC)cc2)C=C(C(=O)OC)C1c1cccs1 | – | – | – | – | –
Cn1ccnc1C(O)c1ccccc1 (stereo unspecified) | – | – | – | – | –
CCC(=O)N/C(=N/c1nc(C)cc(C)n1)Nc1ccc(C)cc1 | – | · | – | · | ·
CC1CCN(S(=O)(=O)N2CCC(C(=O)NC3CCCC3)CC2)CC1 | 76 | – | – | – | –
CCCc1n(CC(O)COC2CCCCC2)c2ccccc2[n+]1C (stereo unspecified) | – | · | – | · | –
Cc1ccc2c(c1)-c1c(ssc1=S)C(C)(C)N2C(=O)c1ccco1 | – | – | – | – | –
